Assay results: ChEMBL document CHEMBL1124054, “Synthesis and biological activity of ketomethylene-containing nonapeptide analogues of snake venom angiotensin converting enzyme inhibitors” (J Med Chem, 1988)
Starred links: 1 amine or outer side, 2 acyl side, 3 side chain; linkers in the order of their positions; H or OH if unused. Non-standard residues stand in square brackets, D forms with d. Residues, ends and D or L forms follow the SMILES beside them. *: point of attachment. X2 = O=C(CCC(=O)[*:2])[C@H](Cc1ccccc1)N[*:1]; X1 = O=C(CCC(=O)[*:2])[C@@H]1CCCN1[*:1]; Cyclobutanecarbonyl = O=C(C1CCC1)*; pGlu = O=C1CC[C@@H](C(=O)O)N1; Nle = CCCC[C@H](N)C(=O)O

Experiments:
[1] = test system: trypsin; assay: Time required for 50% degradation by trypsin; assay type: ADME; conditions: read-out: Time
[2] = test system: Rattus norvegicus; assay: Inhibition of angiotensin I induced blood pressure in normotensive anesthetized rats at 1 ug/kg (i.v.) for 5 min; assay type: functional
Procedure, shortened: (§1)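 Male Sprague-Dawley normotensive rats (290-540 g), pentobarbital-anesthetized (50 mg/kg ip), intubated. Jugular vein cannulated for iv dosing and carotid artery for blood pressure. Control pressor response to angiotensin I (175 ng/kg iv) taken after vehicle (1 mL/kg). Compound given iv in distilled water or 5% sodium bicarbonate. Angiotensin I challenge repeated at 1.5 to 75 min, rise in pressure compared with control.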

[3] = Time required for 50% degradation in rat intestinal homogenate; assay type: ADME; conditions: read-out: Time (converted)
Procedure, shortened: (§2)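 Rat small intestine was taken immediately after sacrifice and minced in Krebs Ringer (10 mL/g). Peptide (0.2–0.5 μmol) mixed with homogenate (1.0 mL per μmol), shaken at 37 °C. Degradation followed by TLC.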

[4] = test system: Rattus norvegicus; assay: Inhibition of angiotensin I induced blood pressure in normotensive anesthetized rats at 30 ug/kg (i.v.) for 1.5 min; assay type: functional; procedure, shortened: as §1
[5] = test system: Rattus norvegicus; assay: Inhibition of angiotensin I induced blood pressure in normotensive anesthetized rats at 10 ug/kg (i.v.) for 30 min; assay type: functional; procedure, shortened: as §1
[6] = test system: Rattus norvegicus; assay: Inhibition of angiotensin I induced blood pressure in normotensive anesthetized rats at 10 ug/kg (i.v.) for 5 min; assay type: functional; procedure, shortened: as §1
[7] = Time required for degradation by pepsin (none); assay type: ADME
[8] = test system: Rattus norvegicus; assay: Inhibition of angiotensin I induced blood pressure in normotensive anesthetized rats at 30 ug/kg (i.v.) for 5 min; assay type: functional; procedure, shortened: as §1
[9] = molecular target: Angiotensin-converting enzyme (Oryctolagus cuniculus) (UniProt P12822); assay: Inhibition of Angiotensin I converting enzyme from rabbit lung; conditions: read-out: I50
[10] = test system: Rattus norvegicus; assay: Inhibition of angiotensin I induced blood pressure in normotensive anesthetized rats at 1 ug/kg (i.v.) for 30 min; assay type: functional; procedure, shortened: as §1
[11] = test system: Rattus norvegicus; assay: Inhibition of angiotensin I induced blood pressure in normotensive anesthetized rats at 30 ug/kg (i.v.) for 30 min; assay type: functional; procedure, shortened: as §1
[12] = test system: Rattus norvegicus; assay: Inhibition of angiotensin I induced blood pressure in normotensive anesthetized rats at 1 ug/kg (i.v.) for 60 min; assay type: functional; procedure, shortened: as §1
[13] = test system: Rattus norvegicus; assay: Inhibition of angiotensin I induced blood pressure in normotensive anesthetized rats at 10 ug/kg (i.v.) for 60 min; assay type: functional; procedure, shortened: as §1
[14] = Time required for 100% degradation by trypsin; assay type: ADME
[15] = test system: chymotrypsin; assay: Time required for 50% degradation by chymotrypsin; assay type: ADME; conditions: read-out: Time (converted)
Procedure, shortened: (§3)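 Peptide (0.5–1.0 μmol) in 0.1 M Tris, pH 7.8, stirred at room temperature with chymotrypsin (37 units dissolved in 50 mL cold 0.001 N HCl; 0.050 mL per μmol peptide). Degradation followed over time by TLC.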

[16] = species on record: Rattus norvegicus; assay: Time required for 100% degradation in rat intestinal homogenate; assay type: ADME; procedure, shortened: as §2
[17] = test system: Rattus norvegicus; assay: Inhibition of angiotensin I induced blood pressure in normotensive anesthetized rats at 30 ug/kg (i.v.) for 75 min; assay type: functional; procedure, shortened: as §1
[18] = test system: Rattus norvegicus; assay: Inhibition of angiotensin I induced blood pressure in normotensive anesthetized rats at 10 ug/kg (i.v.) for 10 min; assay type: functional; procedure, shortened: as §1
[19] = test system: Rattus norvegicus; assay: Inhibition of angiotensin I induced blood pressure in normotensive anesthetized rats at 1 ug/kg (i.v.) for 10 min; assay type: functional; procedure, shortened: as §1
[20] = test system: Rattus norvegicus; assay: Inhibition of angiotensin I induced blood pressure in normotensive anesthetized rats at 30 ug/kg (i.v.) for 60 min; assay type: functional; procedure, shortened: as §1
[21] = test system: Rattus norvegicus; assay: Inhibition of angiotensin I induced blood pressure in normotensive anesthetized rats at 10 ug/kg (i.v.) for 1.5 min; assay type: functional; procedure, shortened: as §1
[22] = test system: Rattus norvegicus; assay: Inhibition of angiotensin I induced blood pressure in normotensive anesthetized rats at 1 ug/kg (i.v.) for 1.5 min; assay type: functional; procedure, shortened: as §1
[23] = test system: Rattus norvegicus; assay: Inhibition of angiotensin I induced blood pressure in normotensive anesthetized rats at 30 ug/kg (i.v.) for 10 min; assay type: functional; procedure, shortened: as §1
[24] = test system: pepsin; assay: Time required for 50% degradation by pepsin; assay type: ADME; conditions: read-out: Time (converted)
[25] = test system: Rattus norvegicus; assay: Inhibition of angiotensin I induced blood pressure in normotensive anesthetized rats at 10 ug/kg (i.v.) for 75 min; assay type: functional; conditions: in the assay text read “30 ug/kg” for “10 ug/kg”; procedure, shortened: as §1
[26] = Time required for 50% degradation in rat stomach homogenate; assay type: ADME; conditions: read-out: Time (converted)
Procedure, shortened: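 Peptide, partially neutralized with 0.1 N HCl, incubated at 37 °C with 150 mg rat stomach homogenate. Breakdown monitored by TLC.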

[27] = Time required for degradation by chymotrypsin (none); assay type: ADME; procedure, shortened: as §3
[28] = Time required for degradation by trypsin (none); assay type: ADME
[29] = molecular target: T1, Angiotensin-converting enzyme (Rattus norvegicus, UniProt P47820); assay: Inhibition of Angiotensin I converting enzyme in normotensive rat; assay type: functional; conditions: read-out: I50 (converted)
T1 sequence (P47820 whole entry): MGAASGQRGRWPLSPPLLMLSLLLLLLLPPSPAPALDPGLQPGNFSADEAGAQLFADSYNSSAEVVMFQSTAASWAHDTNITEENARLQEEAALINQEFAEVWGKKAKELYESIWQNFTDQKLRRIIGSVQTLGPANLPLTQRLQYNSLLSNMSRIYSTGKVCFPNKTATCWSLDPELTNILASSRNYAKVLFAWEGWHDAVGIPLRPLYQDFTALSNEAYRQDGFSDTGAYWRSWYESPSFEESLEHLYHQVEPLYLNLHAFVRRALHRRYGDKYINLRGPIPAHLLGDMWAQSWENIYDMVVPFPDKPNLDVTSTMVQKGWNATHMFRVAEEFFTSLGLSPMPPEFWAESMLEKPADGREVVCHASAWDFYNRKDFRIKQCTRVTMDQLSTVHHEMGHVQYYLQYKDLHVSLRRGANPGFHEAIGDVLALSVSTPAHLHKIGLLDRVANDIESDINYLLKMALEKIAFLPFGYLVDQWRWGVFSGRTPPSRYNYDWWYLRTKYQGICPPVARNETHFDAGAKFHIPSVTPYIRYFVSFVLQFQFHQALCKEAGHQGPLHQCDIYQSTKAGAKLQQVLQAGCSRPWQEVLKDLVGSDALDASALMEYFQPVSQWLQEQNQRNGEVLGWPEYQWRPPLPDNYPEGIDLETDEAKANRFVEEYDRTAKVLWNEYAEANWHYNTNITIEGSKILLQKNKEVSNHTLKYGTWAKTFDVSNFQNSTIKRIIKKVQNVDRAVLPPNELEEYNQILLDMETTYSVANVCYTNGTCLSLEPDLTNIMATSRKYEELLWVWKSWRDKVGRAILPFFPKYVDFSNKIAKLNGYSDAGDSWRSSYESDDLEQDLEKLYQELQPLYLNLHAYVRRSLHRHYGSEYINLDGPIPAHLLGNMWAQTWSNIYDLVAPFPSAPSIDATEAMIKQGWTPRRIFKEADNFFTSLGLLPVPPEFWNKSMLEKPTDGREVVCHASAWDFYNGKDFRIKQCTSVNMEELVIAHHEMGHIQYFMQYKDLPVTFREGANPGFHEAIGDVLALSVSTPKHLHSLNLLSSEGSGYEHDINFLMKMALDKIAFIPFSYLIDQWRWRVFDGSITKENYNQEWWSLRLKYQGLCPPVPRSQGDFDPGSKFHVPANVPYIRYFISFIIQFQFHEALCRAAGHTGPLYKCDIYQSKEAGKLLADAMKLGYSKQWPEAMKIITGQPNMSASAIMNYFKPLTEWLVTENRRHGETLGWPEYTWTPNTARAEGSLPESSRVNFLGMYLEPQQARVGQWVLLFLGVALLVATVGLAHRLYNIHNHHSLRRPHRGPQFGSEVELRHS

[30] = test system: Rattus norvegicus; assay: Inhibition of angiotensin I induced blood pressure in normotensive anesthetized rats at 100 ug/kg (i.v.) for 30 min; assay type: functional; procedure, shortened: as §1
[31] = test system: Rattus norvegicus; assay: Inhibition of angiotensin I induced blood pressure in normotensive anesthetized rats at 100 ug/kg (i.v.) for 1.5 min; assay type: functional; procedure, shortened: as §1
[32] = test system: Rattus norvegicus; assay: Inhibition of angiotensin I induced blood pressure in normotensive anesthetized rats at 100 ug/kg (i.v.) for 5 min; assay type: functional; procedure, shortened: as §1
[33] = test system: Rattus norvegicus; assay: Inhibition of angiotensin I induced blood pressure in normotensive anesthetized rats at 3 ug/kg (i.v.) for 5 min; assay type: functional; procedure, shortened: as §1
[34] = test system: Rattus norvegicus; assay: Inhibition of angiotensin I induced blood pressure in normotensive anesthetized rats at 100 ug/kg (i.v.) for 10 min; assay type: functional; procedure, shortened: as §1
[35] = test system: Rattus norvegicus; assay: Inhibition of angiotensin I induced blood pressure in normotensive anesthetized rats at 3 ug/kg (i.v.) for 10 min; assay type: functional; procedure, shortened: as §1
[36] = test system: Rattus norvegicus; assay: Inhibition of angiotensin I induced blood pressure in normotensive anesthetized rats at 3 ug/kg (i.v.) for 1.5 min; assay type: functional; procedure, shortened: as §1
[37] = test system: Rattus norvegicus; assay: Inhibition of angiotensin I induced blood pressure in normotensive anesthetized rats at 100 ug/kg (i.v.) for 60 min; assay type: functional; procedure, shortened: as §1
[38] = test system: Rattus norvegicus; assay: Inhibition of angiotensin I induced blood pressure in normotensive anesthetized rats at 100 ug/kg (i.v.) for 75 min; assay type: functional; procedure, shortened: as §1

Structure (SMILES)	Inhibition over time [2] [%]	half-life [3] [h]	Inhibition over time [4] [%]	Inhibition over time [5] [%]	Inhibition over time [6] [%]	Inhibition over time [8] [%]	IC50 [9] [nM]	Inhibition over time [10] [%]	Inhibition over time [11] [%]	Time [16] [h]	Inhibition over time [18] [%]	Inhibition over time [19] [%]	Inhibition over time [21] [%]	Inhibition over time [22] [%]	Inhibition over time [23] [%]	further results
NCCCC[C@H](NC(=O)[C@@H]1CCCN1C(=O)CCC(=O)[C@@H]1CCCN1C(=O)[C@H](Cc1ccc(O)cc1)NC(=O)C1CCC1)C(=O)N[C@@H](Cc1ccccc1)C(=O)CCC(=O)N1CCC[C@H]1C(=O)O (Cyclobutanecarbonyl-Y[X1]PK[X2]P-OH)	0	1	79.5	7.8	23.5	45	3.4	0	17.3	5	14.5	0	39.5	24.3	31.5	half-life [1]: 5 min; Time [7]: 20 h; Inhibition over time [12]: 0%; Inhibition over time [13]: 0%; Time [14]: 1 h; half-life [15]: 22 h; Inhibition over time [17]: 12.5%; Inhibition over time [20]: 15.3%
CCCC[C@H](NC(=O)[C@@H]1CCCN1C(=O)CCC(=O)[C@@H]1CCCN1C(=O)[C@H](Cc1ccc(O)cc1)NC(=O)C1CCC1)C(=O)N[C@@H](Cc1ccccc1)C(=O)CCC(=O)N1CCC[C@H]1C(=O)O (Cyclobutanecarbonyl-Y[X1]P[Nle][X2]P-OH)	25.6	7	88.5	0	27.5	59.8	8	22.4	30.8	23	14.5	24.3	64.3	26.3	37	half-life [24]: 3 h; Inhibition over time [25]: 0%; half-life [26]: 5 h; Time [27]: 24 h; Time [28]: 24 h
CC[C@H](C)[C@H](NC(=O)[C@H](CCC(N)=O)NC(=O)[C@@H]1CCCN1C(=O)[C@H](CCCN=C(N)N)NC(=O)[C@@H]1CCCN1C(=O)[C@H](Cc1ccc(O)cc1)NC(=O)[C@@H]1CCC(=O)N1)C(=O)N1CCC[C@H]1C(=O)N1CCC[C@H]1C(=O)O ([pGlu]YPRPQIPP-OH)							2600									
CCCC[C@H](NC(=O)[C@@H]1CCC(=O)N1)C(=O)N[C@@H](Cc1ccccc1)C(=O)N[C@@H](C)C(=O)N1CCC[C@H]1C(=O)O ([pGlu][Nle]FAP-OH)																IC50 [29]: 359 nM
C[C@H](CS)C(=O)N1CCC[C@H]1C(=O)O [CAPTOPRIL]			78.3			60.5			0						8.3	Inhibition over time [30]: 27.3%; Inhibition over time [31]: 71.5%; Inhibition over time [32]: 83.5%; Inhibition over time [33]: 8.3%; Inhibition over time [34]: 51.1%; Inhibition over time [35]: 0%; Inhibition over time [36]: 18.7%; Inhibition over time [37]: 1.8%; Inhibition over time [38]: 0%
C[C@H](NC(=O)[C@H](Cc1ccccc1)NC(=O)[C@H](CCCCN)NC(=O)[C@@H]1CCCN1C(=O)[C@H](CCCN=C(N)N)NC(=O)[C@@H]1CCCN1C(=O)[C@H](Cc1c[nH]c2ccccc12)NC(=O)[C@@H]1CCC(=O)N1)C(=O)N1CCC[C@H]1C(=O)O ([pGlu]WPRPKFAP-OH)							50									
